# Tested on: Leishmania donovani
# Test: Antiprotozoal activity against Leishmania donovani promastigotes infected in BALB/c mouse assessed as inhibition of liver parasitemia at 30 mg/kg, ip qd for 5 days
# Assay type: functional
# Settings: 120 h, route intraperitoneal
# Outline: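 L. donovani-infected BALB/c mice dosed daily for 5 days, 30 mg/kg ip or 10 mg/kg orally, depending on line.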
row,Structure (SMILES),inhibition in vivo at 30 mg/kg
1,Cl.Cl.Cl.N=C(Nc1ccc(-c2cc(Cl)cc(-c3cccc(NC(=N)c4ccccn4)c3)c2)cc1)c1ccccn1,23%

# Tested on: Trypanosoma brucei rhodesiense
# Test: Antiprotozoal activity against Trypanosoma brucei rhodesiense STIB900 infected in NMRI mouse assessed as host mean survival days at 25 mg/kg, po qd for 4 days
# Assay type: functional
# Settings: not given
# Outline: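 Acute-stage HAT mouse model infected with STIB900. Cure means survival to 60 days after infection with no parasitemia relapse. Mean survival days are counted from infection and use every mouse: relapsed mice, plus cured mice entered as >60 days.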
row,Structure (SMILES),MSD
1,Cl.Cl.N/C(=N/O)c1ccc(-c2cccc(-c3ccc(/C(N)=N\O)cc3)c2)cc1,>51.25 days
2,CO/N=C(\N)c1ccc(-c2cccc(-c3ccc(/C(N)=N\OC)cn3)c2)nc1.Cl,>53.75 days
3,CN(C)CC(=O)O/N=C(\N)c1ccc(-c2cccc(-c3ccc(/C(N)=N\OC(=O)CN(C)C)cn3)c2)nc1,>52 days

# Tested on: not listed separately
# Test: Selectivity index, ratio of IC50 for rat L6 cells to IC50 for Plasmodium falciparum K1
# Assay type: toxicity, cell-based
# Settings: L6 cells, read-out: Ratio IC50
# Outline: (§1)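 Selectivity index is IC50 against L6 rat myoblast cells divided by IC50 against the named parasite.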
row,Structure (SMILES),selectivity ratio
1,CO/N=C(\N)c1ccc(-c2cccc(-c3ccc(/C(N)=N\OC)cn3)c2)nc1.Cl,> 42
2,CN(C)CC(=O)O/N=C(\N)c1ccc(-c2cccc(-c3ccc(/C(N)=N\OC(=O)CN(C)C)cn3)c2)nc1,129
3,Cl.Cl.Cl.N=C(Nc1ccc(-c2cc(Cl)cc(-c3cccc(NC(=N)c4ccccn4)c3)c2)cc1)c1ccccn1,12

# Tested on: Trypanosoma cruzi
# Test: Antiprotozoal activity against intracellular amastigote form of Trypanosoma cruzi Tulahuen C2C4 expressing LacZ infected in rat L6 cells after 48 hrs
# Assay type: functional, organism-based
# Settings: Tulahuen C2C4, L6, 48 h
# Outline: (§2)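 Uses T. b. rhodesiense STIB900, T. cruzi Tulahuen C2C4 LacZ intracellular amastigotes, or L6 rat myoblasts depending on line.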
row,Structure (SMILES),IC50
1,Cl.Cl.N/C(=N/O)c1ccc(-c2cccc(-c3ccc(/C(N)=N\O)cc3)c2)cc1,> 150 µM
2,CO/N=C(\N)c1ccc(-c2cccc(-c3ccc(/C(N)=N\OC)cn3)c2)nc1.Cl,117 µM
3,CN(C)CC(=O)O/N=C(\N)c1ccc(-c2cccc(-c3ccc(/C(N)=N\OC(=O)CN(C)C)cn3)c2)nc1,72.3 µM
4,Cl.Cl.Cl.N=C(Nc1ccc(-c2cc(Cl)cc(-c3cccc(NC(=N)c4ccccn4)c3)c2)cc1)c1ccccn1,1.54 µM

# Tested on: L6
# Test: Cytotoxicity against rat L6 cells after 72 hrs by Alamar Blue assay
# Assay type: cell-based
# Settings: L6, 72 h
# Outline: as §2
row,Structure (SMILES),IC50
1,Cl.Cl.N/C(=N/O)c1ccc(-c2cccc(-c3ccc(/C(N)=N\O)cc3)c2)cc1,> 150 µM
2,CO/N=C(\N)c1ccc(-c2cccc(-c3ccc(/C(N)=N\OC)cn3)c2)nc1.Cl,> 150 µM
3,CN(C)CC(=O)O/N=C(\N)c1ccc(-c2cccc(-c3ccc(/C(N)=N\OC(=O)CN(C)C)cn3)c2)nc1,62.9 µM
4,Cl.Cl.Cl.N=C(Nc1ccc(-c2cc(Cl)cc(-c3cccc(NC(=N)c4ccccn4)c3)c2)cc1)c1ccccn1,2.64 µM

# Tested on: Mus musculus
# Test: Toxicity in BALB/c mouse assessed as mortality at 30 mg/kg, ip qd for 5 days
# Assay type: organism-based
# Set-up: dose 30 mg/kg, route intraperitoneal
# Settings: in vivo, 120 h
row,Structure (SMILES),Activity
1,Cl.Cl.Cl.N=C(Nc1ccc(-c2cc(Cl)cc(-c3cccc(NC(=N)c4ccccn4)c3)c2)cc1)c1ccccn1,Non-toxic

# Tested on: Leishmania amazonensis
# Test: Antiprotozoal activity against intracellular amastigote form of Leishmania amazonensis infected in CD1 mouse macrophages after 72 hrs by […]
# Assay type: functional, organism-based
# Settings: not given
row,Structure (SMILES),IC50
1,Cl.Cl.Cl.N=C(Nc1ccc(-c2cc(Cl)cc(-c3cccc(NC(=N)c4ccccn4)c3)c2)cc1)c1ccccn1,0.211 µM

# Tested on: not listed separately
# Test: Selectivity index, ratio of IC50 for rat L6 cells to IC50 for Trypanosoma brucei rhodesiense STIB900
# Assay type: toxicity, cell-based
# Settings: L6 cells, read-out: Ratio IC50
# Outline: as §1
row,Structure (SMILES),selectivity ratio
1,Cl.Cl.N/C(=N/O)c1ccc(-c2cccc(-c3ccc(/C(N)=N\O)cc3)c2)cc1,> 14
2,CO/N=C(\N)c1ccc(-c2cccc(-c3ccc(/C(N)=N\OC)cn3)c2)nc1.Cl,> 6
3,CN(C)CC(=O)O/N=C(\N)c1ccc(-c2cccc(-c3ccc(/C(N)=N\OC(=O)CN(C)C)cn3)c2)nc1,6
4,Cl.Cl.Cl.N=C(Nc1ccc(-c2cc(Cl)cc(-c3cccc(NC(=N)c4ccccn4)c3)c2)cc1)c1ccccn1,24

# Tested on: Plasmodium falciparum
# Test: Antiprotozoal activity against chloroquine-resistant Plasmodium falciparum K1 after 48 hrs by [3H]-hypoxanthine incorporation assay
# Assay type: functional, organism-based
# Settings: Plasmodium falciparum, K1
row,Structure (SMILES),IC50
1,Cl.Cl.N/C(=N/O)c1ccc(-c2cccc(-c3ccc(/C(N)=N\O)cc3)c2)cc1,> 10 µM
2,CO/N=C(\N)c1ccc(-c2cccc(-c3ccc(/C(N)=N\OC)cn3)c2)nc1.Cl,3.56 µM
3,CN(C)CC(=O)O/N=C(\N)c1ccc(-c2cccc(-c3ccc(/C(N)=N\OC(=O)CN(C)C)cn3)c2)nc1,0.486 µM
4,Cl.Cl.Cl.N=C(Nc1ccc(-c2cc(Cl)cc(-c3cccc(NC(=N)c4ccccn4)c3)c2)cc1)c1ccccn1,0.219 µM

# Tested on: not listed separately
# Test: Selectivity index, ratio of IC50 for rat L6 cells to IC50 for Trypanosoma cruzi Tulahuen C2C4
# Assay type: toxicity, cell-based
# Settings: read-out: Ratio IC50
# Outline: as §1
row,Structure (SMILES),selectivity ratio
1,CO/N=C(\N)c1ccc(-c2cccc(-c3ccc(/C(N)=N\OC)cn3)c2)nc1.Cl,> 1
2,CN(C)CC(=O)O/N=C(\N)c1ccc(-c2cccc(-c3ccc(/C(N)=N\OC(=O)CN(C)C)cn3)c2)nc1,< 1
3,Cl.Cl.Cl.N=C(Nc1ccc(-c2cc(Cl)cc(-c3cccc(NC(=N)c4ccccn4)c3)c2)cc1)c1ccccn1,2

# Tested on: Trypanosoma brucei rhodesiense
# Test: Antiprotozoal activity against Trypanosoma brucei rhodesiense STIB900 after 72 hrs by Alamar Blue assay
# Assay type: functional, organism-based
# Settings: Trypanosoma brucei, STIB900, 72 h
# Outline: as §2
row,Structure (SMILES),IC50
1,Cl.Cl.N/C(=N/O)c1ccc(-c2cccc(-c3ccc(/C(N)=N\O)cc3)c2)cc1,10.9 µM
2,CO/N=C(\N)c1ccc(-c2cccc(-c3ccc(/C(N)=N\OC)cn3)c2)nc1.Cl,26.3 µM
3,CN(C)CC(=O)O/N=C(\N)c1ccc(-c2cccc(-c3ccc(/C(N)=N\OC(=O)CN(C)C)cn3)c2)nc1,9.84 µM
4,Cl.Cl.Cl.N=C(Nc1ccc(-c2cc(Cl)cc(-c3cccc(NC(=N)c4ccccn4)c3)c2)cc1)c1ccccn1,0.109 µM

# Tested on: not listed separately
# Test: Selectivity index, ratio of IC50 for rat L6 cells to IC50 for Leishmania amazonensis
# Assay type: toxicity, cell-based
# Settings: read-out: Ratio IC50
# Outline: as §1
row,Structure (SMILES),selectivity ratio
1,Cl.Cl.Cl.N=C(Nc1ccc(-c2cc(Cl)cc(-c3cccc(NC(=N)c4ccccn4)c3)c2)cc1)c1ccccn1,13
